Laboratory results published in PMC2850055 (Analytical chemistry, 2009).
Entries after “also recorded” stand apart in the source; their conditions may differ. Starred links: 1 amine or outer side, 2 acyl side, 3 side chain; linkers in the order of their positions; H or OH if unused. Non-standard residues stand in square brackets, D forms with d. Residues, ends and D or L forms follow the SMILES beside them. *: point of attachment. X2 = CCC(=O)CC1CC(C)CC(C(=O)[*:2])N1[*:1]; X1 = CCCCCCCCC(C)C(=O)*; Aib = CC(C)(N)C(=O)O; X3 = CC(CN(C)CCO)N*

How the values were obtained:
[1] = tested on: primary mouse astrocytes expressing endogenous AQP4; assay: Calcein fluorescence quenching cell volume assay in primary mouse astrocytes; format: cell-based; settings: for alteration of water flux kinetics / cell volume regulation (RVI, RVD, shrinkage): 20 μM, 15 min incubation, osmotic shock
[2] = tested on: AQP1-expressing fibroblasts (2497 cells); assay: Calcein fluorescence quenching cell volume assay in 2497 fibroblasts; format: cell-based, mouse; settings: 0.2 mM, 3 min preincubation, hyperosmotic challenge
Summary of the method: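 Mouse 2497 fibroblasts with endogenous AQP1 were grown in DMEM with 10% FBS at 37 °C. Cells were plated at 12 000 per well and assayed 24–48 h later at 80–85% confluence. They were loaded with 10 μM calcein-AM for 45 min at 37 °C and preincubated with the agent before the osmotic step. Fluorescence was read at ex 490/em 520 nm every 0.5 s: 15 s baseline, 35 s after hyperosmolar PBS (0.5 M NaCl), then 40 s after water. Shrinkage time constant came from an exponential fit.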

AQP4 = AQP4 (Rattus norvegicus, UniProt P47863); format: biochemical
Summary of the method: (§1)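 Plasma membrane vesicles from rat TNC1 cells were made by homogenisation in sucrose/EDTA/protease-inhibitor buffer (pH 7.2), a 4000g 15 min spin, then pelleting of the supernatant at 17 000g for 45 min. Vesicles at 0.5 mg protein/mL in 50 mM sucrose, 10 mM Tris-HCl pH 7.4 were preincubated 15 min with test compound. Stopped-flow mixing imposed a 250 mOsm inward sucrose gradient. Volume decrease was followed by 90° scatter at 530 nm, and time constant was computed.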

[3] = tested on: vesicles from TNC1-untransfected cells; assay: Stopped-flow light scattering in vesicles from untransfected TNC1 cells; format: biochemical, rat; settings: 20 μM, data not shown
Summary of the method: as §1

[4] = target: T1, AQP1 (native, erythrocytes) (Rattus norvegicus, UniProt P29975); assay: Stopped-flow light scattering water transport in erythrocytes; format: cell-based
T1 sequence (P29975 1-269): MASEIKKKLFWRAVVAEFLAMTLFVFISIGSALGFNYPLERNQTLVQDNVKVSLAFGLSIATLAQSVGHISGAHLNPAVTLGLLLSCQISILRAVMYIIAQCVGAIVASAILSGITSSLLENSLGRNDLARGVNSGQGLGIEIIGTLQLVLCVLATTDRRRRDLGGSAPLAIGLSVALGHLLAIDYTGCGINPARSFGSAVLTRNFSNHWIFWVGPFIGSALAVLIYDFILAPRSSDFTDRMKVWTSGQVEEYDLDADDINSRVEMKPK
Summary of the method: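 Erythrocytes came from heparinised Wistar rat blood, were washed three times in PBS (800g, 4 °C, 10 min) and used within 24 h. At 1% haematocrit in PBS they were preincubated 15 min with test compound, then stopped-flow mixed with equal-volume hyperosmolar PBS to give a 250 mOsm inward gradient. Shrinkage was recorded by light scattering at 600 nm at 12 °C.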

[5] = target: AQP4 (M23 isoform) in transfected TNC1 cells (Rattus norvegicus, UniProt P47863); assay: Calcein fluorescence quenching cell volume assay in AQP4-transfected TNC1 cells; format: cell-based; settings: 20 uM
Summary of the method: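 Rat TNC1 astrocytoma cells were stably co-transfected with rat AQP4 M23 (aa23–323) cDNA and a puromycin-resistance vector, then maintained in 2 μg/mL puromycin. Cells were plated at 12 000 per well and loaded with 10 μM calcein-AM for 45 min at 37 °C. Test compound was given for 15 min at 20 μM final. Calcein fluorescence (490/520 nm) was recorded every 0.5 s through a hyperosmolar NaCl challenge and isosmotic restoration. Shrinkage time constant came from an exponential fit.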

AQP4, sequence (P47863 23-323): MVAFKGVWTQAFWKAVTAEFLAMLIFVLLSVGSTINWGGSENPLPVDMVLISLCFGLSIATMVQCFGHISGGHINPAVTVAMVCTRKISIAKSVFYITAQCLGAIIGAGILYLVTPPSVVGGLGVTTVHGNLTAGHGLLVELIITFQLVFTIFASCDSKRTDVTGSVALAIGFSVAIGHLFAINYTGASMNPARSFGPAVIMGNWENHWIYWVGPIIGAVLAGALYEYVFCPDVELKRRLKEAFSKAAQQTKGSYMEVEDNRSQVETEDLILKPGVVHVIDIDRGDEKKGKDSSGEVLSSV
AQP4 (M23 isoform) in transfected TNC1 cells, sequence (P47863 23-323): as above

## [Cl][Hg][Cl] [HgCl2, mercuric chloride]
[1]; astrocytes pretreated with 0.2 mM, 3 min
  effect on time course/kinetics of cell shrinkage: did not change significantly; also recorded: lack of effect
[2]
  reduction of the cell shrinkage rate: 52.7 ± 3%

## CCC[CH2][Sn]([CH2]CCC)([CH2]CCC)[O]c1cc(Cl)c(Cl)cc1Cl [NSC164914, tributyl-(2,4,5-trichlorophenoxy)stannane]
[1]
  alteration of water flux kinetics / cell volume regulation (RVI, RVD, shrinkage): affected shrinkage rate
AQP4
  effect on AQP4: inhibitory effects
[3]
  reduction of shrinkage kinetics: no significant reduction
[4]
  effect on AQP1: inhibitory effects
[4]; 40 μM
  inhibition of the shrinkage rate: ~ 64%

## CCC[CH2][Pb]([Cl])([CH2]CCC)[CH2]CCC [NSC168597, tributyl-chloroplumbane]
AQP4
  effect on AQP4: inhibitory effects
[4]
  effect on AQP1: inhibitory effects

## CCCCCCCCC(C)C(=O)N1CCCC1C(=O)N1C(CC(=O)CC)CC(C)CC1C(=O)NC(C)C(=O)NC(C)(C)C(=O)NC(C)(C)C(=O)NC(C(=O)NC(C)C(=O)NC(C)(C)C(=O)NC(C)(C)C(=O)NC(C)CN(C)CCO)C(C)CC (stereo not shown) [NSC301460, trichopolin] (X1-P[X2]A[Aib][Aib]IA[Aib][Aib]-X3; configuration not given here)
[1]
  alteration of water flux kinetics / cell volume regulation (RVI, RVD, shrinkage): affected shrinkage rate

## CCCCCn1cc2c3c(cccc31)C1C=C(C)CN(C)[C@@H]1C2.Cc1ccc(C(=O)OC(C(=O)O)C(OC(=O)c2ccc(C)cc2)C(=O)O)cc1 (stereo not shown) [NSC600681]
[5]
  AQP4-mediated cell shrinkage time constant: significantly longer

## COc1ccc(CCN2CCC(Nc3nc4ccccc4n3Cc3ccc(F)cc3)CC2)cc1 [astemizole]
[1]
  alteration of water flux kinetics / cell volume regulation (RVI, RVD, shrinkage): Altered cell volume regulation

## OCCN1CCN(CCCN2c3ccccc3Sc3ccc(C(F)(F)F)cc32)CC1 [fluphenazine]
[1]
  alteration of water flux kinetics / cell volume regulation (RVI, RVD, shrinkage): Altered cell volume regulation
